Shown are actives, neighbours in structure and some others; about 1.4% of the full set was active somewhere.
PG9 Ab binder: small molecules binding HIV-1 gp120 antibody PG9; TR-FRET gp120-PG9 antibody binding; AID 624416; inhibition, % at 6.7 µM; actives 0.43% (n = 360,000); in the data active = inhibition above about 8.5%
NR2E3 ag-1: agonists of human NR2E3 nuclear receptor | actives 0.35% (n = 360,000) | inhibition of corepressor binding, % at 3.98 µM | Q9Y5X4 | CHO-S Gal4-NCOR/VP16-NR2E3 two-hybrid, luciferase;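 active = inhibition above the mean of all tested compounds plus 3 SD, cut at about 70% in these data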;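 also: higher means lower luciferase signal from less NR2E3 corepressor binding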
Target sequence (Q9Y5X4 whole entry, looked up, the tested form may be a part): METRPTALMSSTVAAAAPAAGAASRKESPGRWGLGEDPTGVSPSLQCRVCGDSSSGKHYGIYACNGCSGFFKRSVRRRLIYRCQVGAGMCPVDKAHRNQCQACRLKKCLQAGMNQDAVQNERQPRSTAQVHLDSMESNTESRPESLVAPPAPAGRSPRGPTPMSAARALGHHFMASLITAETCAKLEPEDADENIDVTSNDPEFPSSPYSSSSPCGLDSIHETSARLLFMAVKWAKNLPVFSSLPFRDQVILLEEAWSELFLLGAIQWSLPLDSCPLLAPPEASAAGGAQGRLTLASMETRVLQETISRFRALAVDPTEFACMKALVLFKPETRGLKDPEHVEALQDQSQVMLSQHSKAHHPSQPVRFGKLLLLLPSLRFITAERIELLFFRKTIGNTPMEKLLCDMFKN
Rev-erbA mod: modulates human Rev-erb alpha binding to DNA. P20393. Rev-erbα–FITC-DNA binding, fluorescence polarization, 90 min. activity, % at 10 µM. actives 0.79% (n = 370,000). AID 1259318;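 active = activity above about 14%, limit read from the data; passing the limit was not always enough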
NR2E3 ag-2: activates human photoreceptor nuclear receptor NR2E3; actives 0.12% (n = 320,000); GST-NR2E3/biotin-RetCOR TR-FRET, 1536-well; inhibition of corepressor binding, % at 4.78 µM; Q9Y5X4;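 active = percent inhibition above the cutoff of mean plus 3 SD of all tested compounds, set per screening campaign, cut at about 20% in these data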
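System: GST-tagged NR2E3 plus biotinylated RetCOR corepressor; Buffer or medium: pH 7.5 Tris-based buffer; Probe or stimulus: RetCOR corepressor, biotinylated, 7 nM; Doses: compound at 4.8 µM, single dose; Schedule: 5 h incubation at 4 °C; Technique: time-resolved FRET; Evaluation: percent inhibition of TR-FRET ratio; Replication: one well per compound, singlicate testing.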
NR1D1 mod conf: confirmation of modulators of human Rev-erb alpha DNA binding. activation, % at 25 µM. shares compounds with Rev-erbA mod. AID 1259319. actives 61% (n = 3,000). Rev-erb alpha FITC-DNA binding, fluorescence polarization, 90 min;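 active = activation at or above a set limit, or at least 3 SD above the negative control mean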
RORg counter: affects RORgamma DNA binding in a Rev-erb alpha counter-screen; shares compounds with Rev-erbA mod; purified RORgamma protein-FITC-DNA binding, fluorescence polarization; IC50, µM; actives 8% (n = 910);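 active = Compounds whose fitted half-maximal concentration for disrupting protein-DNA binding is below 10 micromolar; the record names Rev-erb in its text, so the target is in doubt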
Numbers stand for hits; i = inactive; nt = no result given.

SMILES	PG9 Ab binder	NR2E3 ag-1	Rev-erbA mod	NR2E3 ag-2	NR1D1 mod conf	others
COc1ccc(NC(=O)c2sc3nc(Cc4ccccc4)cc(C(F)(F)F)c3c2N)cc1OC	i	i	i	i	nt
COC(=O)c1cccc(C23CC4(C2)[C@H](CN(C)[C@@H]4c2ccccc2)C3c2ccccc2)c1 (stereo partly drawn)	i	i	22.1	i	41.4
CC(C)(C)N1C(=O)c2ccccc2NC(=O)C1C(=O)Nc1ccc2c(c1)OCCO2 (stereo not drawn)	i	nt	i	nt	nt
C#CCN1CC(N(C)CCOC(=O)c2ccc([N+](=O)[O-])cc2)CS1(=O)=O (stereo not drawn)	nt	nt	i	nt	nt
COc1ccc2c(c1)c(=O)oc1cc(OCC(=O)NC3CCCCC3)ccc12	i	i	i	i	nt
C[C@H]1CN([C@@H](C)CO)C(=O)CCCn2cc(nn2)CO[C@@H]1CN(C)C(=O)Nc1cccc(Oc2ccccn2)c1	i	i	i	nt	nt
CCc1nc2ccc(C(=O)NCCc3ccccn3)cn2c1N(CC)CCOC	i	i	i	nt	nt
O=c1c(Cl)c(N2CCN(S(=O)(=O)c3ccc(F)cc3)CC2)cnn1-c1cccc(Cl)c1	i	i	28	i	28
Nc1[nH]c(C(=O)c2ccccc2)c(-c2cccc(C(F)(F)F)c2)c1C(=O)NCCc1c[nH]c2ccccc12	i	nt	i	nt	nt
O=C(NCc1c(F)cccc1F)C1C2C=CC3(CN(Cc4ccccc4)C(=O)C13)O2 (stereo not drawn)	nt	nt	i	nt	nt
O=C1O[C@H](C(O)CO)C(O)=C1O (stereo partly drawn)	nt	nt	i	nt	nt
Cc1c(C(=O)O)nn(-c2cccc(C(F)(F)F)c2)c(=O)c1C#N	i	i	i	i	nt
Cc1nc2ccc(C(=O)OCc3nnc(-c4ccc(Br)cc4)o3)cc2nc1C	i	i	22.7	i	18.8
COc1cc(OC)c(C(=O)OCC(=O)c2ccc3c(c2)NC(=O)CO3)cc1OC	i	i	i	nt	nt
COc1cccc(C(=O)n2ccc3ccc(-c4ccc5ccn(Cc6ccccc6)c5c4)cc32)c1	nt	nt	24.4	nt	51.8	RORg counter=6.77
CCc1ccc(NC(=O)CCc2nc3sc4c(c3c(=O)[nH]2)CCCC4)cc1	i	i	18.6	i	i
CCCc1cc2c(=O)c(-c3nc4ccccc4s3)c(COCC(=O)O)oc2cc1O	i	i	29.8	nt	i
Cc1ccccc1NC(=O)N(C)[C@H]1C[C@H]2c3[nH]c4c(-c5ccccc5)cccc4c3CCN2C(=O)[C@H]1[C@H](C)O	i	nt	i	nt	nt
Cc1oc2c(C)c3oc(=O)c4c(c3cc2c1C)CCC4	i	i	46	nt	i
Cc1[nH]c2ccccc2c1/C=N/NC(=O)c1cccc([N+](=O)[O-])c1	i	i	i	i	nt
O=C(N=c1ccn(-c2nc3ccccc3nc2NS(=O)(=O)c2ccc(Cl)cc2)cc1)c1cccs1	i	i	91	i	33	RORg counter=i
Cc1ccc(S(=O)(=O)c2nnn3c2nc(N2CCN(c4ccccn4)CC2)c2ccccc23)cc1C	i	i	71.8	i	62.5	RORg counter=i
Cc1ccc(C)c(NC(=O)CSc2nc(C)cc(C)c2C#N)c1	i	i	38	i	25
COc1ccc(C(C)(C)C)cc1NC(=O)C1=CC=CN2CCS(=O)(=O)N=C12	i	i	24.3	nt	29.6	RORg counter=i
COc1ccc(Cn2ccc3ccc(-c4ccc5ccn(C(=O)c6ccccc6C)c5c4)cc32)cc1	nt	nt	i	nt	nt
SMILES	PG9 Ab binder	NR2E3 ag-1	Rev-erbA mod	NR2E3 ag-2	NR1D1 mod conf	others
COc1ccc(-c2cc(C(=O)OCC(=O)NC3CC3)c3ccccc3n2)cc1OC	i	i	i	nt	nt
O=[N+]([O-])c1cccc(S(=O)(=O)Nc2nc3ccccc3nc2Nc2cccc(S(=O)(=O)N3CCCCC3)c2)c1	i	i	i	nt	nt
O=C(CN1C(=O)c2ccccc2S1(=O)=O)c1ccc(F)cc1	i	i	i	i	nt
CCCc1c(C)nc2ccccc2c1SCCC#N	i	i	i	i	nt
COc1ccc(C(C)=O)cc1CSc1nc2cc(C(=O)O)ccc2c(=O)n1Cc1ccccc1	i	i	i	i	nt
COc1ccc(Oc2c(Cl)cnn(CC(=O)C(c3ccccc3)c3ccccc3)c2=O)cc1	nt	nt	77.9	nt	57.0	RORg counter=i
C[C@H](O)[C@@H]1C(=O)N2CCc3c([nH]c4c(-c5ccccc5)cccc34)[C@@H]2C[C@@H]1N(C)C(=O)OCc1ccccc1	i	nt	i	nt	nt
CCOC(=O)C1(C)CCCN1C(=O)c1ccc(OC)c(OC)c1 (stereo not drawn)	i	i	i	nt	nt
N#Cc1c2ncn(CC(=O)c3ccc(Br)cc3)c(=O)c2c2n1CCC2	i	i	16.9	i	i
Cc1ccc(OCC(=O)NNC(=O)C2CCN(c3ncccn3)CC2)cc1	i	i	i	i	nt
COC(=O)C[C@@H]1CC[C@@H]2[C@H](COc3ccc(NC(=O)c4ccc5c(c4)OCO5)cc3C(=O)N2C)O1	nt	nt	i	nt	nt
CCN(CC)C(=O)c1ccc(/C=C/c2c[nH]c3ccccc23)[n+](C)c1	i	i	45	i	50	RORg counter=i
O=C1CC(c2cccc(Cl)c2)Cc2nc(N3CCN(c4ccccc4)CC3)ncc21 (stereo not drawn)	i	i	36.7	i	19.3
O=C(Cc1ccc(Cl)cc1)c1c[nH]c(C(=O)NCc2cccnc2)c1	i	i	18.7	i	34.5	RORg counter=i
COC(=O)[C@]12C[C@H](CC(=O)NCc3ccc(OC)c(OC)c3)C(=O)N(Cc3cccc4ccccc34)C1=C[C@H](C(C)C)O[C@@H]2C1CC1	nt	nt	i	nt	nt
Cc1cc(C)cc(N2CC(O)=C(c3nc4ccccc4c(=O)[nH]3)C2=N)c1	i	i	21	i	33	RORg counter=i
COc1ccc(-c2ccc(=O)n(CC(=O)Nc3ccc4c(c3)OCCO4)n2)cc1	i	i	18	i	i
CC(C)(C)c1ccc(C(=O)NCC(=O)OCC(=O)c2ccc3c(c2)-c2ccccc2C3)cc1	i	i	26	i	i
CCc1ccc2nc(NC(=O)C3CCN(c4ncnc5sc(C)c(C)c45)CC3)sc2c1	i	i	21	i	19
COc1ccc(CN2C(=O)C(CC(=O)NCCc3ccccn3)CC(C(=O)N3CCOCC3)=C2C)cc1 (stereo not drawn)	i	i	i	nt	nt
CO/N=C(/C(=O)N[C@H]1C(=O)N2C(C(=O)O)=C(CSc3nnnn3C)CSC12)c1csc(N)n1 (stereo partly drawn)	nt	nt	i	nt	nt
COc1ccc(-c2oc(=O)c3cc(OC)c(OC)cc3c2C#CC2(O)CCCCC2)cc1	i	i	27.0	nt	i
COC(=O)c1cccc(Cn2ccc3ccc(-c4ccc5ccn(C(=O)c6ccccc6)c5c4)cc32)c1	nt	nt	i	nt	nt
COc1ccc(C2=NN(C(=O)CSc3ncccn3)C(c3cccc(OC)c3OC)C2)cc1 (stereo not drawn)	i	i	38.9	i	33.0	RORg counter=i
CCN1C(=O)/C(=C/c2ccc(N3CCCC3)cc2)NC1=S	i	i	56	i	49	RORg counter=i
Cc1cc(Nc2cccc(Cl)c2)nc(-c2ccccc2O)n1	i	i	i	i	nt
CCOC(=O)CC[C@@]1(C(=O)OCC)C[C@@H](CC(=O)N2CCSCC2)C(=O)N2CCCC=C21	nt	nt	i	nt	nt
O=C(COc1ccc(Cl)cc1Cl)Nc1cccc(-c2ccc(N3CCOCC3)nn2)c1	i	i	22	nt	14
C=CCOc1cccc(C2C(C(=O)c3ccco3)=C(O)C(=O)N2Cc2ccncc2)c1 (stereo not drawn)	i	i	i	i	nt

High-throughput results from PubChem BioAssay.
